ChEMBL document CHEMBL3102828, “Synthesis and antibacterial activity of a series of novel 9-O-acetyl- 4'-substituted 16-membered macrolides derived from josamycin” (2014)
Converted amounts (≈) assume the structure as drawn.

Tests used:
Format in all cases: functional
[1] = tested on: Staphylococcus epidermidis; assay: Antimicrobial activity against methicillin-sensitive Staphylococcus epidermidis 09-9 by broth microdilution method
Summary of the method: (§1)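 MICs determined by broth microdilution as recommended by CLSI. Tested against a panel of five S. aureus strains and three S. epidermidis strains. ATCC 29213, 15 and 09–06 are methicillin-sensitive S. aureus. Josamycin served as the reference.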

[2] = tested on: Staphylococcus epidermidis; assay: Antimicrobial activity against methicillin-resistant Staphylococcus epidermidis 09-3 by broth microdilution method
Summary of the method: (§2)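 MIC read-out from broth microdilution performed according to CLSI recommendations; each strain was tested in vitro alongside the parent macrolide reference.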

[3] = tested on: Staphylococcus epidermidis; assay: Antimicrobial activity against methicillin-sensitive Staphylococcus epidermidis ATCC 12228 by broth microdilution method; summary of the method: as §1
[4] = tested on: Staphylococcus aureus; assay: Antimicrobial activity against methicillin-resistant Staphylococcus aureus 09-13 by broth microdilution method; summary of the method: as §2
[5] = tested on: Staphylococcus aureus; assay: Antimicrobial activity against methicillin-sensitive Staphylococcus aureus 09-6 by broth microdilution method; summary of the method: as §1
[6] = tested on: Staphylococcus aureus; assay: Antimicrobial activity against methicillin-sensitive Staphylococcus aureus 15 by broth microdilution method; summary of the method: as §1
[7] = tested on: Staphylococcus aureus; assay: Antimicrobial activity against methicillin-resistant Staphylococcus aureus ATCC 33591 by broth microdilution method; summary of the method: as §2
[8] = tested on: Staphylococcus aureus; assay: Antimicrobial activity against methicillin-sensitive Staphylococcus aureus ATCC 29213 by broth microdilution method; summary of the method: as §1

Row | Compound | MIC [1] | MIC [2] | MIC [3] | MIC [4] | MIC [5] | MIC [6] | MIC [7] | MIC [8]
1 | CO[C@H]1/C=C\C(=O)O[C@H](C)C/C=C/C=C/[C@H](OC(C)=O)[C@H](C)C[C@H](CC=O)[C@@H]1O[C@@H]1O[C@H](C)[C@@H](O)[C@H](N(C)C)[C@H]1O | 64 µg/mL (≈ 110 µM) | > 64 µg/mL | 64 µg/mL (≈ 110 µM) | > 64 µg/mL | > 64 µg/mL | > 64 µg/mL | > 64 µg/mL | > 64 µg/mL
2 | CO[C@H]1/C=C\C(=O)O[C@H](C)C/C=C/C=C/[C@H](O)[C@H](C)C[C@H](CC=O)[C@@H]1O[C@@H]1O[C@H](C)[C@@H](O)[C@H](N(C)C)[C@H]1O | > 32 µg/mL | > 32 µg/mL | > 32 µg/mL | > 32 µg/mL | > 32 µg/mL | > 32 µg/mL | > 32 µg/mL | > 32 µg/mL
3 | CO[C@@H]1[C@@H](O[C@@H]2O[C@H](C)[C@@H](OC(=O)Nc3ccc(C(F)(F)F)cc3)[C@H](N(C)C)[C@H]2O)[C@@H](CC=O)C[C@@H](C)[C@@H](OC(C)=O)/C=C/C=C/C[C@@H](C)OC(=O)C[C@H]1OC(C)=O | > 64 µg/mL | > 64 µg/mL | > 64 µg/mL | > 64 µg/mL | > 64 µg/mL | > 64 µg/mL | > 64 µg/mL | > 64 µg/mL
4 | CO[C@H]1/C=C\C(=O)O[C@H](C)C/C=C/C=C/[C@H](OC(C)=O)[C@H](C)C[C@H](CC=O)[C@@H]1O[C@@H]1O[C@H](C)[C@@H](OC(=O)Nc2ccc(C(F)(F)F)cc2)[C@H](N(C)C)[C@H]1O | > 64 µg/mL | > 64 µg/mL | > 64 µg/mL | > 64 µg/mL | > 64 µg/mL | > 64 µg/mL | > 64 µg/mL | > 64 µg/mL
5 | CO[C@H]1/C=C\C(=O)O[C@H](C)C/C=C/C=C/[C@H](O)[C@H](C)C[C@H](CC=O)[C@@H]1O[C@@H]1O[C@H](C)[C@@H](OC(=O)Nc2ccc(C(F)(F)F)cc2)[C@H](N(C)C)[C@H]1O | > 64 µg/mL | > 64 µg/mL | > 64 µg/mL | > 64 µg/mL | > 64 µg/mL | > 64 µg/mL | > 64 µg/mL | > 64 µg/mL
6 | CO[C@@H]1[C@@H](O[C@@H]2O[C@H](C)[C@@H](OC(=O)c3ccccc3)[C@H](N(C)C)[C@H]2O)[C@@H](CC=O)C[C@@H](C)[C@@H](OC(C)=O)/C=C/C=C/C[C@@H](C)OC(=O)C[C@H]1OC(C)=O | 8 µg/mL (≈ 10.7 µM) | > 64 µg/mL | 8 µg/mL (≈ 10.7 µM) | > 64 µg/mL | 8 µg/mL (≈ 10.7 µM) | 8 µg/mL (≈ 10.7 µM) | > 64 µg/mL | 8 µg/mL (≈ 10.7 µM)
7 | COc1ccc(C(=O)O[C@H]2[C@H](N(C)C)[C@@H](O)[C@H](O[C@H]3[C@@H](CC=O)C[C@@H](C)[C@@H](OC(C)=O)/C=C/C=C/C[C@@H](C)OC(=O)C[C@@H](OC(C)=O)[C@@H]3OC)O[C@@H]2C)cc1 | 8 µg/mL (≈ 10.3 µM) | > 64 µg/mL | 8 µg/mL (≈ 10.3 µM) | > 64 µg/mL | 8 µg/mL (≈ 10.3 µM) | 8 µg/mL (≈ 10.3 µM) | > 64 µg/mL | 8 µg/mL (≈ 10.3 µM)
8 | CO[C@@H]1[C@@H](O[C@@H]2O[C@H](C)[C@@H](OC(=O)c3ccc([N+](=O)[O-])cc3)[C@H](N(C)C)[C@H]2O)[C@@H](CC=O)C[C@@H](C)[C@@H](OC(C)=O)/C=C/C=C/C[C@@H](C)OC(=O)C[C@H]1OC(C)=O | 32 µg/mL (≈ 40.5 µM) | > 64 µg/mL | 32 µg/mL (≈ 40.5 µM) | > 64 µg/mL | 32 µg/mL (≈ 40.5 µM) | > 64 µg/mL | > 64 µg/mL | 32 µg/mL (≈ 40.5 µM)
9 | CO[C@@H]1[C@@H](O[C@@H]2O[C@H](C)[C@@H](OC(=O)/C=C/c3ccccc3)[C@H](N(C)C)[C@H]2O)[C@@H](CC=O)C[C@@H](C)[C@@H](OC(C)=O)/C=C/C=C/C[C@@H](C)OC(=O)C[C@H]1OC(C)=O | 4 µg/mL (≈ 5.18 µM) | > 32 µg/mL | 4 µg/mL (≈ 5.18 µM) | > 32 µg/mL | 8 µg/mL (≈ 10.4 µM) | > 32 µg/mL | > 32 µg/mL | 8 µg/mL (≈ 10.4 µM)
10 | CO[C@@H]1[C@@H](O[C@@H]2O[C@H](C)[C@@H](OC(=O)/C=C/c3ccnc4ccccc34)[C@H](N(C)C)[C@H]2O)[C@@H](CC=O)C[C@@H](C)[C@@H](OC(C)=O)/C=C/C=C/C[C@@H](C)OC(=O)C[C@H]1OC(C)=O | 8 µg/mL (≈ 9.72 µM) | > 64 µg/mL | 8 µg/mL (≈ 9.72 µM) | > 64 µg/mL | 8 µg/mL (≈ 9.72 µM) | 16 µg/mL (≈ 19.4 µM) | > 64 µg/mL | 8 µg/mL (≈ 9.72 µM)
11 | CO[C@@H]1[C@@H](O[C@@H]2O[C@H](C)[C@@H](OC(=O)CCc3ccccc3)[C@H](N(C)C)[C@H]2O)[C@@H](CC=O)C[C@@H](C)[C@@H](OC(C)=O)/C=C/C=C/C[C@@H](C)OC(=O)C[C@H]1OC(C)=O | 4 µg/mL (≈ 5.17 µM) | > 32 µg/mL | 4 µg/mL (≈ 5.17 µM) | > 32 µg/mL | 4 µg/mL (≈ 5.17 µM) | 8 µg/mL (≈ 10.3 µM) | > 32 µg/mL | 4 µg/mL (≈ 5.17 µM)
12 | CCCC(=O)O[C@H]1[C@H](N(C)C)[C@@H](O)[C@H](O[C@H]2[C@@H](CC=O)C[C@@H](C)[C@@H](OC(C)=O)/C=C/C=C/C[C@@H](C)OC(=O)C[C@@H](OC(C)=O)[C@@H]2OC)O[C@@H]1C | 4 µg/mL (≈ 5.62 µM) | > 64 µg/mL | 4 µg/mL (≈ 5.62 µM) | > 64 µg/mL | 4 µg/mL (≈ 5.62 µM) | 4 µg/mL (≈ 5.62 µM) | > 64 µg/mL | 4 µg/mL (≈ 5.62 µM)
13 | CO[C@@H]1[C@@H](O[C@@H]2O[C@H](C)[C@@H](OC(=O)CC(C)C)[C@H](N(C)C)[C@H]2O)[C@@H](CC=O)C[C@@H](C)[C@@H](OC(C)=O)/C=C/C=C/C[C@@H](C)OC(=O)C[C@H]1OC(C)=O | 8 µg/mL (≈ 11 µM) | > 64 µg/mL | 8 µg/mL (≈ 11 µM) | > 64 µg/mL | 8 µg/mL (≈ 11 µM) | 8 µg/mL (≈ 11 µM) | > 64 µg/mL | 8 µg/mL (≈ 11 µM)
14 | CO[C@@H]1[C@@H](O[C@@H]2O[C@H](C)[C@@H](O)[C@H](N(C)C)[C@H]2O)[C@@H](CC=O)C[C@@H](C)[C@@H](OC(C)=O)/C=C/C=C/C[C@@H](C)OC(=O)C[C@H]1OC(C)=O | 16 µg/mL (≈ 24.9 µM) | > 32 µg/mL | 16 µg/mL (≈ 24.9 µM) | > 32 µg/mL | 16 µg/mL (≈ 24.9 µM) | 16 µg/mL (≈ 24.9 µM) | > 32 µg/mL | 16 µg/mL (≈ 24.9 µM)
15 | CO[C@@H]1[C@@H](O[C@@H]2O[C@H](C)[C@@H](O[C@H]3C[C@@](C)(O)[C@@H](OC(=O)CC(C)C)[C@H](C)O3)[C@H](N(C)C)[C@H]2O)[C@@H](CC=O)C[C@@H](C)[C@@H](O)/C=C/C=C/C[C@@H](C)OC(=O)C[C@H]1OC(C)=O [JOSAMYCIN] | 2 µg/mL (≈ 2.42 µM) | > 32 µg/mL | 1 µg/mL (≈ 1.21 µM) | 32 µg/mL (≈ 38.6 µM) | 1 µg/mL (≈ 1.21 µM) | 2 µg/mL (≈ 2.42 µM) | > 32 µg/mL | 1 µg/mL (≈ 1.21 µM)
